# Experimental data published in ChEMBL document CHEMBL4513216, “Probing the Open Global Health Chemical Diversity Library for Multistage-Active Starting Points for Next-Generation Antimalarials” (ACS Infect Dis, 2020).
# Assay: Toxicity liver stage against HepG2, at 10uM
# Assay type: cell-based
# Parameters: test concentration 10 uM, cell line HepG2-A16-CD81EGFP
# Conditions: human, HepG2-A16-CD81EGFP cells; read-out: INHIBITION
# How it was run: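 Uninfected HepG2-A16-CD81EGFP cells, 3 × 10^3 per well, 1536-well, plated on prespotted compound at 10 μM final, parasite-free screening media added to match infected plates; puromycin 10 μM positive, DMSO 0.5% negative; run in parallel with 48 h PbLuc assay at 37 °C, 5% CO2; viability by CellTiter-Glo luminescence, normalized to controls.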
row,SMILES,cytotoxicity at 10 µM [%]
1,CC(C)(C)c1coc([C@@H]2COCCN2Cc2ccccc2)n1,2.72
2,COc1ccc(NC(=O)c2nc3ccccc3n(C)c2=O)c(OC)c1,0.37
3,COC1CCN(C(=O)CC2CCCC2)CC(=O)N(C)c2ccccc21 (configuration not stated),-3.09
4,COC(=O)CC(c1ccc(OC)c(O)c1)c1oc(C)cc(=O)c1O (configuration not stated),-0.634
5,CC(C)(C)n1ncc2c1NC(=O)CSC2c1ccc2c(c1)OCO2 (configuration not stated),0.148
6,O=C(NCC1(O)CCOc2ccccc21)Nc1ccccc1 (configuration not stated),-4.2
7,COc1ccc(C(=O)Nc2ccccc2-c2ccc(=O)n(C)n2)nn1,2.18
8,C1CC(CN2C[C@@H]3C[C@@H](c4nnc(C5CC5)o4)O[C@@H]3C2)CCO1,6.58
9,O=C(CC1CC1)N[C@@H]1CN(Cc2ccoc2)C[C@@H]2CCCO[C@@H]21,7.83
10,Cc1ccc(C(=O)N2CCc3ncnc(C)c3CC2)cc1F,11.5
11,CCS(=O)(=O)N1CCN(C(=O)NC(C)C)CC2(CNC(=O)C2)C1 (configuration not stated),-0.82
12,CCOC(=O)CN1CCC2(CC1)CC(NC(=O)c1ccccn1)CO2 (configuration not stated),2.17
13,O=C(CSC1CCc2ccccc2NC1=O)NCc1cccs1 (configuration not stated),-2
14,O=C(N[C@@H]1CN(c2ncccn2)[C@@H]2CCCO[C@@H]21)c1cnccn1,-4.8
15,CCn1cc(Cl)c(C(=O)NCc2cnn(C)c2)n1,-4.41
16,Cn1ncc2c1NC(=O)CC2c1ccc(F)cc1 (configuration not stated),4.63
17,COCCN1CCN(Cc2cnc(C3(C)CCCCO3)nc2)CC1 (configuration not stated),1.16
18,O=C(CC1CCN(c2cccnn2)CC1)NC1CCOCC1,0.671
19,Nc1cc(-c2cncnc2C2CCN(C(=O)c3ccccc3)C2)ccn1 (configuration not stated),1.32
20,O=C(O)c1ccc(Cc2cccc(F)c2)nc1,3.11
21,Cc1ccccc1CC(=O)N1C[C@@H](O)[C@H](N2CCC(F)(F)CC2)C1,-14

row,SMILES,cytotoxicity at 10 µM [%]
1,Cc1c[nH]nc1C1CCN(C(=O)C2CCOCC2)C1 (configuration not stated),4.71
2,CC(C)CC(=O)Nc1ccc(Oc2ccsc2C(=O)O)cc1,7.66
3,CCC(CO)NC(=O)Nc1cc(F)ccc1Br (configuration not stated),11.9
4,Cc1csc(CNC(=O)CCCc2cccs2)n1,-47.1
5,Cc1cc(Br)ccc1C(=O)NCCN1CCCCCC1,-11.6
6,CCOC(C)c1nccn1Cc1c(C)noc1C (configuration not stated),3.11
7,CC(C(=O)Nc1ccccc1F)S(C)(=O)=O (configuration not stated),-5.27
8,CCn1cnnc1C1CCN(C(=O)Cc2ccc(OC)c(F)c2)CC1,-7.54
9,CN(Cc1ccco1)C(=O)NCc1ccnc(SC(C)(C)C)c1,14.4
10,Cc1cnc(CN(C)C2CCCN(c3cccnn3)C2)cn1 (configuration not stated),10.4
11,CCn1c(CNC(=O)c2ccc(N(C)C)nc2)nc2ccccc21,4.5
12,Cc1nc(-c2ccsc2)sc1C(=O)N1CCn2c(C)nnc2C1,-3.29
13,O=C(NCc1ccccc1CO)C1COc2ccccc21 (configuration not stated),12.3
14,CCc1nc(C(=O)N2CC(C(C)C)Nc3ccccc32)c[nH]1 (configuration not stated),-0.0979
15,OC(COCc1ccco1)CN1CCC(Cn2cccn2)CC1 (configuration not stated),-1.73
16,CCN(CCC(F)(F)F)C(=O)Nc1cccc(N2CCOCC2)c1,-8.02
17,CC(=O)c1cccc(OCCCC(=O)N(C)Cc2ccccn2)c1,-24.4
18,Cc1noc(C)c1CCC(=O)NC(C)c1nnc2n1CCC2 (configuration not stated),-3.39
19,Cc1ccc(CN(C)C(=O)CN2CCCC2Cn2cccn2)o1 (configuration not stated),-10.4
20,Cc1cc(C)n(C2CN(Cc3noc(-c4ccccc4)n3)C2)n1,-12.8
21,OCc1ccc(Cl)c(NCc2cccnc2)c1,3.12

row,SMILES,cytotoxicity at 10 µM [%]
1,N#CCSCCCN1CCN(C(=O)c2ccc(Cl)cc2)CC1,-10.3
2,CC(C)C(C)NC(=O)Nc1ccc(CS(C)(=O)=O)cc1 (configuration not stated),-8.49
3,CN(Cc1cccnc1)[C@@H]1CN(C(=O)c2ccco2)[C@@H]2CCCO[C@H]12,-108
4,COCCc1noc(CN2CCN(c3ccc(OC)cc3)C(=O)C2C)n1 (configuration not stated),0.296
5,Cn1ncc2c(N3CCS(=O)(=O)CC3)nc(C3CCCC3)nc21,-1.31
6,CCC(CO)N(Cc1cccnc1)C(=O)c1ccoc1C (configuration not stated),-0.0979
7,Cn1cc(CN2CCCC(O)C2)c(-c2ccccc2F)n1 (configuration not stated),-2.31
8,Cc1cccnc1CNCC1(O)CCCN(CC(C)(C)C)C1=O (configuration not stated),-11.8
9,CCC(CO)N(Cc1ccccn1)C(=O)c1ccc(=O)[nH]c1 (configuration not stated),-0.65
10,C1CCc2nnc(CNc3nc(C4CC4)nc4c3CCNCC4)n2CC1,-7.39
11,CNCc1cn(C2CCN(CCC(C)c3ccccc3)CC2)nn1 (configuration not stated),3.44
12,CC(C)CCn1cc(C(C(=O)O)N2CCC(N3CCSCC3)CC2)cn1 (configuration not stated),-1.09
13,COc1cccc(CC2(CO)CCCN(c3nccs3)C2)c1 (configuration not stated),-4.59
14,COc1ccccc1OC1CCN(Cc2ccc(N(C)C)nc2)CC1,-11.8
15,COc1ccc(-c2n[nH]cc2CN(C)CCCN2CCOCC2)c(F)c1,-2.26
16,Cc1[nH]ccc1C(=O)N1CCC2(CC1)c1nc[nH]c1CCN2CC(C)C,7.31
17,O=C(c1cccnc1O)N(Cc1ccsc1)CC1CCCO1 (configuration not stated),-12.3
18,Cc1nc(CCNC(=O)C2CC(=O)N(C(C)(C)C)C2)sc1C (configuration not stated),-13.2
19,Cc1cc(C(=O)N[C@@H]2CCNC[C@H]2O)ccc1Cl,-18.4
20,COc1ccc(S(=O)(=O)NC(=O)COC2CCCCC2)cc1C,-3.56
21,CCn1cnnc1CNC(=O)N1CCN(c2ccccc2OC)CC1,-6.02

row,SMILES,cytotoxicity at 10 µM [%]
1,Cc1cnn(C2CN(CC(=O)NCCOc3ccccc3)C2)c1,-16.7
2,c1ccc(OCc2cscn2)c(CNC2CCc3ncnn3C2)c1 (configuration not stated),-9.42
3,Cc1cc(CN2CCN(C(=O)Nc3cccnc3)CC2)on1,-7.72
4,CCc1cnc(CN2CCCC2c2noc(C3CC3)n2)o1 (configuration not stated),-4.84
5,O=C(CCOc1ccc(Cl)cc1)N1CCN(c2cnccn2)CC1,-2.65
6,CCC(CN1CCCC1)n1cncc1-c1cnn(Cc2ccccc2)c1 (configuration not stated),3.92
7,COCCNC(=O)c1sc2ccccc2c1C1CCC(CN)CC1 (configuration not stated),-2.98
8,Cc1ccc(C(=O)N2CCO[C@H]3[C@@H](OCc4ccccn4)CC[C@@H]32)o1,-2.42
9,CN(C)CCO[C@H]1CN(Cc2ccoc2)[C@@H]2COC[C@H]12,-1.23
10,Cn1cc(N2CC3(CCN(CC4CC4)CC3)OCC2=O)cn1,-6.86
11,CNC(=O)[C@H]1CO[C@H]2CCN(c3ncc(F)cn3)C[C@H]2C1,-0.0253
12,O=C(NC[C@]12COC[C@H]1CN(CC1CCOCC1)C2)c1ccco1,-72.1
13,CN(C)CCOCC1CN(Cc2ccncc2)Cc2nnn(C)c21 (configuration not stated),3.66
14,COCCN1C[C@@H]2CN(Cc3ccsc3)CCC[C@]2(C(=O)O)C1,-10.6
15,CCC(C)N1CCC2(CC1)CN(c1cncnc1)C(=O)CO2 (configuration not stated),-0.414
16,Cc1nn(C)c(N(C)C)c1CNCc1ccc(OCC(N)=O)cc1,1.25
17,CN(C)C(=O)c1cnc2n1CCN(Cc1ccsc1)C2,-68
18,O=C(NCc1cccs1)[C@@H]1CC[C@@H]2[C@@H](CCN2c2ncccn2)O1,-0.53
19,CNc1nc2cn(CCc3ccc(C)cc3)c(=O)c-2c[nH]1,6.36
